ChEMBL document CHEMBL5321201, “Investigation of morpholine isosters for the development of a potent, selective and metabolically stable mTOR kinase inhibitor” (Eur J Med Chem, 2023)

Columns and labels:
[1] = cells; details: Homo sapiens, SK-OV-3, 1 h
[2] = target: T1, Serine/threonine-protein kinase mTOR (Homo sapiens, UniProt P42345); test: Displacement of Alexa fluor 647-labeled kinase tracer 314 from N-terminal GST-fused truncated recombinant human mTOR (1360 to 2549 residues) assessed as inhibition constant by TR-FRET based Lanthascreen kinase activity assay
[3] = cells; details: Homo sapiens, SK-OV-3, 1 h; remark: listed apart in the source
[4] = cells; details: Homo sapiens, Karpas-1718, 72 h
[5] = target: T2, Phosphatidylinositol 4,5-bisphosphate 3-kinase catalytic subunit alpha isoform (Homo sapiens, UniProt P42336); test: Displacement of Alexa fluor 647-labeled kinase tracer 314 from recombinant N-terminal (His)6-tagged p110alpha (unknown origin) assessed as inhibition constant by TR-FRET based Lanthascreen kinase activity assay
[6] = test system: VL51; test: cells; details: Homo sapiens, VL51, 72 h
[7] = cells; details: Homo sapiens, SSK41, 72 h
[8] = Metabolic stability in Beagle dog hepatocytes assessed as intrinsic clearance measured per million cells at 5 microM incubated upto 180 mins by LC/MS analysis; format: ADME, cell-based, Canis lupus familiaris, Hepatocyte; details: read-out: CLH
Summary of the method: (§1)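 Cryopreserved hepatocytes from the listed species, in suspension at 200,000 cells/well in Williams Medium E with 2 mM L-glutamine and 25 mM HEPES. Compound final 5 µM in 0.5% DMSO, sampled at 0, 15, 60, 90 and 180 min. ACN precipitation, LC-MS. Hepatocyte-free medium served as negative control and 7-ethoxycoumarin as reference; duplicates.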

[9] = Metabolic stability in Beagle dog hepatocytes assessed as half life at 5 microM incubated upto 180 mins by LC/MS analysis; format: ADME, cell-based, Canis lupus familiaris, Hepatocyte
Summary of the method: as §1

[10] = Metabolic stability in CD-1 mouse hepatocytes assessed as intrinsic clearance measured per million cells at 5 microM incubated upto 180 mins by LC/MS analysis; format: ADME, cell-based, Hepatocyte; details: read-out: CLH
Summary of the method: as §1

[11] = Metabolic stability in CD-1 mouse hepatocytes assessed as half life at 5 microM incubated upto 180 mins by LC/MS analysis; format: ADME, cell-based, Hepatocyte
Summary of the method: as §1

[12] = Metabolic stability in Sprague-Dawley rat hepatocytes assessed as half life at 5 microM incubated upto 180 mins by LC/MS analysis; format: ADME, cell-based, Hepatocyte
Summary of the method: as §1

[13] = Metabolic stability in human hepatocytes assessed as half life at 5 microM incubated upto 180 mins by LC/MS analysis; format: ADME, cell-based, Hepatocyte
Summary of the method: as §1

[14] = Metabolic stability in human hepatocytes assessed as intrinsic clearance measured per million cells at 5 microM incubated upto 180 mins by LC/MS analysis; format: ADME, cell-based, Hepatocyte; details: read-out: CLH
Summary of the method: as §1

[15] = Metabolic stability in Sprague-Dawley rat hepatocytes assessed as intrinsic clearance measured per million cells at 5 microM incubated upto 180 mins by LC/MS analysis; format: ADME, cell-based, Hepatocyte; details: read-out: CLH
Summary of the method: as §1

[16] = Metabolic stability in CD-1 mouse hepatocytes assessed as parent compound remaining at 5 uM measured after 3 hrs by LC-MS analysis; format: ADME, cell-based, Hepatocyte; details: read-out: Stability
Summary of the method: as §1

[17] = AUC (0 to 8 hrs) in Sprague-Dawley rat plasma at 5 mg/kg, po administered as single dose and measured after 8 hrs by LC-MS analysis; format: ADME, organism-based; design: dose 5 mg/kg, time 8 hrs, route po
Summary of the method: (§2)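 Male Sprague Dawley rats given a single oral dose of 5 mg/kg (5 mL/kg) in 20% Captisol, pH adjusted to 3. Three rats per time point (30 min, 2, 4, 8 h); heart-puncture blood into lithium-heparin, plasma separated, brain collected. Samples precipitated with acetonitrile containing diazepam internal standard, then LC-MS quantification.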

[18] = target: Phosphatidylinositol 3-kinase catalytic subunit type 3 (Homo sapiens, UniProt Q8NEB9); test: Binding affinity to DNA-tagged VPS34 (unknown origin) assessed as dissociation constant by quantitative PCR analysis
Summary of the method: (§3)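 Competition binding: DNA-tagged kinases on immobilized ligand competed with an 11-point 3-fold dilution starting at 30 µM. Bound kinase quantified by qPCR of DNA tags. Kd fitted with the Hill equation (slope −1); duplicate experiments, mean reported.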

[19] = Metabolic stability in Sprague-Dawley rat hepatocytes assessed as parent compound remaining at 5 uM measured after 3 hrs by LC-MS analysis; format: ADME, cell-based, Hepatocyte; details: read-out: Stability
Summary of the method: as §1

[20] = Toxicity in Sprague-Dawley rat assessed as increase in insulin concentration at 5 mg/kg, po measured upto 8 hrs by ELISA; format: organism-based; details: in vivo
Summary of the method: (§4)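 Male SD rats dosed orally at 5 mg/kg in 20% Captisol, with vehicle controls. Plasma was taken by heart puncture at 30 min, 2, 4 and 8 h, three rats per point. Insulin was measured by rat/mouse insulin ELISA and glucose by colorimetric assay.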

[21] = target: T3, CYP1A2 (Homo sapiens, UniProt P05177); test: Stability of compound assessed as recombinant human CYP1A2-mediated drug metabolism by measuring compound remaining at 1 uM incubated for 60 mins by LC-MS analysis; format: ADME; details: read-out: Stability
T3 sequence (P05177 whole entry): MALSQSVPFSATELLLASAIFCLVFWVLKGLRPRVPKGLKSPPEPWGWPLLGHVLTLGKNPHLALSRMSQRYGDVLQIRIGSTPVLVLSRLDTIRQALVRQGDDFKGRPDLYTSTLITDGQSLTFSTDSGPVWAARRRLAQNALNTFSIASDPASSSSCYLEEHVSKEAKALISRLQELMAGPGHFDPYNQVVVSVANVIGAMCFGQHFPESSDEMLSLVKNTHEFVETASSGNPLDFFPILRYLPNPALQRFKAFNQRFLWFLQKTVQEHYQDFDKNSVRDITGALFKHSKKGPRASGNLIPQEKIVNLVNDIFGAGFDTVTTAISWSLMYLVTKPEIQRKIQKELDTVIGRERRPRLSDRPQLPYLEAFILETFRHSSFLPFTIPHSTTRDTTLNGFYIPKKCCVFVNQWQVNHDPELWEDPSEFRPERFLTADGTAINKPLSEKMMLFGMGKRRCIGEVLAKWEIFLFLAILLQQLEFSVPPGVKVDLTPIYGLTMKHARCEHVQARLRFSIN
Summary of the method: (§5)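 Recombinant human CYP1A1 or CYP1A2 Supersomes at 25 pmol/mL, with compound at 1 µM (0.25% DMSO) and an NADP+-regenerating cofactor mix, at 37 °C. Reactions stopped with ACN plus internal standard at 0 and 60 min. Controls: melatonin for CYP1A1 and phenacetin for CYP1A2, plus no-cofactor negatives. Duplicates.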

[22] = target: T2, Phosphatidylinositol 4,5-bisphosphate 3-kinase catalytic subunit alpha isoform; test: Binding affinity to DNA-tagged P13kalpha (unknown origin) assessed as dissociation constant by quantitative PCR analysis
Summary of the method: as §3

[23] = Toxicity in Sprague-Dawley rat assessed as increase in glucose concentration at 5 mg/kg, po measured upto 8 hrs by glucose colorimetric assay; format: organism-based; details: in vivo
Summary of the method: as §4

[24] = Metabolic stability in Beagle dog hepatocytes assessed as parent compound remaining at 5 uM measured after 3 hrs by LC-MS analysis; format: ADME, cell-based, Canis lupus familiaris, Hepatocyte; details: read-out: Stability
Summary of the method: as §1

[25] = target: T4, CYP1A1 (Homo sapiens, UniProt P04798); test: Stability of compound assessed as recombinant human CYP1A1-mediated drug metabolism by measuring compound remaining at 1 uM incubated for 60 mins by LC-MS analysis; format: ADME; details: read-out: Stability
T4 sequence (P04798 whole entry): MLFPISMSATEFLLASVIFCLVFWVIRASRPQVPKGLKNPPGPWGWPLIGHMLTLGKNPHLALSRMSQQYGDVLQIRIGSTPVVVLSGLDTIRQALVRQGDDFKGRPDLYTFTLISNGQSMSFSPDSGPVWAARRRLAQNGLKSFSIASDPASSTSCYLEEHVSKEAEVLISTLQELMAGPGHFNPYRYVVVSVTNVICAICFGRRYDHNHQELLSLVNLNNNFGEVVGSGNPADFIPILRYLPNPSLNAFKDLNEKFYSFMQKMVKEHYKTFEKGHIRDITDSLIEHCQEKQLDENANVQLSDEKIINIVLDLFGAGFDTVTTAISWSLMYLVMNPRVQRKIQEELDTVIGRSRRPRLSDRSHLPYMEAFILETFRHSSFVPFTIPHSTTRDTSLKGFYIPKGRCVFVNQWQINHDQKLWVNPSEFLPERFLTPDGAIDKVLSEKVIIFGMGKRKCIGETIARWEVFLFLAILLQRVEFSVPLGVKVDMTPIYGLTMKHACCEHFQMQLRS
Summary of the method: as §5

[26] = target: Phosphatidylinositol 4,5-bisphosphate 3-kinase catalytic subunit beta isoform (Homo sapiens, UniProt P42338); test: Binding affinity to DNA-tagged P13kbeta (unknown origin) assessed as dissociation constant by quantitative PCR analysis
Summary of the method: as §3

[27] = Metabolic stability in human hepatocytes assessed as parent compound remaining at 5 uM measured after 3 hrs by LC-MS analysis; format: ADME, cell-based, Hepatocyte; details: read-out: Stability
Summary of the method: as §1

[28] = target: Phosphatidylinositol 4,5-bisphosphate 3-kinase catalytic subunit gamma isoform (Homo sapiens, UniProt P48736); test: Binding affinity to DNA-tagged P13kgamma (unknown origin) assessed as dissociation constant by quantitative PCR analysis
Summary of the method: as §3

[29] = target: T1, Serine/threonine-protein kinase mTOR; test: Binding affinity to DNA-tagged mTOR (unknown origin) assessed as dissociation constant by quantitative PCR analysis
Summary of the method: as §3

[30] = AUC (0 to 8 hrs) in Sprague-Dawley rat brain at 5 mg/kg, po administered as single dose and measured after 8 hrs by LC-MS analysis; format: ADME, organism-based; design: time 8 hrs, dose 5 mg/kg, route po; details: in vivo
Summary of the method: as §2

[31] = target: Phosphatidylinositol 4-kinase beta (Homo sapiens, UniProt Q9UBF8); test: Binding affinity to DNA-tagged P14kbeta (unknown origin) assessed as dissociation constant by quantitative PCR analysis
Summary of the method: as §3

[32] = target: T5, Phosphatidylinositol 4,5-bisphosphate 3-kinase catalytic subunit delta isoform (Homo sapiens, UniProt O00329); test: Binding affinity to DNA-tagged P13kdelta (unknown origin) assessed as dissociation constant by quantitative PCR analysis
T5 sequence (O00329 whole entry): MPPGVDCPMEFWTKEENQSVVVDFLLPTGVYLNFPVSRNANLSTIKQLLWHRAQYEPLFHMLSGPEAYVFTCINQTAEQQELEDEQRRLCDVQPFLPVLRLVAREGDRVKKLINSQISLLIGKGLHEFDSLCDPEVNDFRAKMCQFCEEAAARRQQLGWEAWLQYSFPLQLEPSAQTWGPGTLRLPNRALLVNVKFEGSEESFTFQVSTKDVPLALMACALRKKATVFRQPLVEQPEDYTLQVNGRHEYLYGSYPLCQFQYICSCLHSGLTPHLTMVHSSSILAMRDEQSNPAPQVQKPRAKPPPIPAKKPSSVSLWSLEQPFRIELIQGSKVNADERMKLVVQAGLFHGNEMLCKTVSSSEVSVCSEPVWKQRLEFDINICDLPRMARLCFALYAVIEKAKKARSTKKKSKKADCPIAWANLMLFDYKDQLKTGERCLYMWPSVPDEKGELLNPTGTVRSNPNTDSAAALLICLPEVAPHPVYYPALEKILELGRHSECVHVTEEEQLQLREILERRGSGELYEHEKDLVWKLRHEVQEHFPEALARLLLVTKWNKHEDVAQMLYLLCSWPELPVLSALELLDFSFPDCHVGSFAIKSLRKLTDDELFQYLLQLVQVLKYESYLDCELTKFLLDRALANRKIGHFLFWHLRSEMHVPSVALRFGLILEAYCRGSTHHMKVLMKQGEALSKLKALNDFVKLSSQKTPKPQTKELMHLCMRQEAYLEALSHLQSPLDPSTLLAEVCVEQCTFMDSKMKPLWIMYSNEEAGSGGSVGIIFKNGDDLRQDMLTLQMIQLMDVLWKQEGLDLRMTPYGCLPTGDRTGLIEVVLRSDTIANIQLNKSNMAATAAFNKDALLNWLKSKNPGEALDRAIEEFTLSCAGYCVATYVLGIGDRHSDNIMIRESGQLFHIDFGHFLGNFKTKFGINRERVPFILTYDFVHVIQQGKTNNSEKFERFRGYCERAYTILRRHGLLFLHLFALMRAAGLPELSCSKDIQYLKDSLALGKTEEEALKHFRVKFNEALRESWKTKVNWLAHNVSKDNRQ
Summary of the method: as §3

T2 sequence (P42336 whole entry, canonical isoform): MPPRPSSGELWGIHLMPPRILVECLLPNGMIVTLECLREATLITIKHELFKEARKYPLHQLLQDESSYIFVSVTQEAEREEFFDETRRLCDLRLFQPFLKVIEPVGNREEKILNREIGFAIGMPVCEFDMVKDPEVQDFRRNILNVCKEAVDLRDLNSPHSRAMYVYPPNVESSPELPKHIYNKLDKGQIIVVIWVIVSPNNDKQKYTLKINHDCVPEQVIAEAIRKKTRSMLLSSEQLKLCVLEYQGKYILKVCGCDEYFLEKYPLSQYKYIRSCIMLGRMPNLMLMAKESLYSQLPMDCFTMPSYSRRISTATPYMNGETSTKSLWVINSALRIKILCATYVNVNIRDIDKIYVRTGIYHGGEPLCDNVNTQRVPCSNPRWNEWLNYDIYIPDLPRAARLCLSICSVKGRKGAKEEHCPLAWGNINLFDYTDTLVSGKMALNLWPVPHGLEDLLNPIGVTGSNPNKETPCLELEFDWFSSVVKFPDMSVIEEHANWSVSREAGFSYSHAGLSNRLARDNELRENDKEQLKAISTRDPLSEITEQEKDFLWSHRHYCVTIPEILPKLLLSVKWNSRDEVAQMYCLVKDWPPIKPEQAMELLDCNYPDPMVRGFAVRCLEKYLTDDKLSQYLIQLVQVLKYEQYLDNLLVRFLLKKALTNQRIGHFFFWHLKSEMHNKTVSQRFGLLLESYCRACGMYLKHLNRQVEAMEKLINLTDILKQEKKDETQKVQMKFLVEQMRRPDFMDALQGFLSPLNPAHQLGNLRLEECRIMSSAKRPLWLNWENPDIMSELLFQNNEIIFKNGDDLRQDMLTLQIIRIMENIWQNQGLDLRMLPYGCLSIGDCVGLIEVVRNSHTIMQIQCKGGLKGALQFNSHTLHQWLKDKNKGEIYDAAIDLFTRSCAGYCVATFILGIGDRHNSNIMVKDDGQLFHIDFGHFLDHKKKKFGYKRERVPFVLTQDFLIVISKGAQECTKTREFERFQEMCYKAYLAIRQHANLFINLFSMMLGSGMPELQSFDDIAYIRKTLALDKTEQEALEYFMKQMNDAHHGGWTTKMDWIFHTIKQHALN
Phosphatidylinositol 3-kinase catalytic subunit type 3, sequence (Q8NEB9 whole entry): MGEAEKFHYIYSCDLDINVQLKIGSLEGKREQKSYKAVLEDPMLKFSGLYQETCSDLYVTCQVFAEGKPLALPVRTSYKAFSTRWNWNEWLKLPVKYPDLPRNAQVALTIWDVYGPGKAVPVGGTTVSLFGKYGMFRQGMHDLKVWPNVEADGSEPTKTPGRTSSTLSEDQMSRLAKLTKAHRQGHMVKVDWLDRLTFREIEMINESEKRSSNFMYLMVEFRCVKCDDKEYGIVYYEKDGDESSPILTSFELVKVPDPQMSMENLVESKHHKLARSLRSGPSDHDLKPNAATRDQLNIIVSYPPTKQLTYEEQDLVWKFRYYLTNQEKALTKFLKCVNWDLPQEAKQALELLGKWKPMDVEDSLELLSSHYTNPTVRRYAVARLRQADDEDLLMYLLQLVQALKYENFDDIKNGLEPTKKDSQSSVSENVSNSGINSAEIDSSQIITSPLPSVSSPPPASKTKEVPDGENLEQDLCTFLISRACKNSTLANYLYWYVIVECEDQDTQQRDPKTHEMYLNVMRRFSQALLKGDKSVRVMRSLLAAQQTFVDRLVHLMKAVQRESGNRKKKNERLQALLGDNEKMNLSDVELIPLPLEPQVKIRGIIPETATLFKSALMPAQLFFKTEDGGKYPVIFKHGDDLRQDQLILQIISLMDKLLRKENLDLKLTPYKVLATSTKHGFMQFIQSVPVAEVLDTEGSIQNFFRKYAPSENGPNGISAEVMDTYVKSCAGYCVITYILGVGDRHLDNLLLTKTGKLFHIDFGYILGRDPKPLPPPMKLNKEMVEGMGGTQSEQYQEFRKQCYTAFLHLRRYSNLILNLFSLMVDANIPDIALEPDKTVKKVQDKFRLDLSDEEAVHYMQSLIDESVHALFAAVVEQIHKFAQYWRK
Phosphatidylinositol 4,5-bisphosphate 3-kinase catalytic subunit gamma isoform, sequence (P48736 whole entry, canonical isoform): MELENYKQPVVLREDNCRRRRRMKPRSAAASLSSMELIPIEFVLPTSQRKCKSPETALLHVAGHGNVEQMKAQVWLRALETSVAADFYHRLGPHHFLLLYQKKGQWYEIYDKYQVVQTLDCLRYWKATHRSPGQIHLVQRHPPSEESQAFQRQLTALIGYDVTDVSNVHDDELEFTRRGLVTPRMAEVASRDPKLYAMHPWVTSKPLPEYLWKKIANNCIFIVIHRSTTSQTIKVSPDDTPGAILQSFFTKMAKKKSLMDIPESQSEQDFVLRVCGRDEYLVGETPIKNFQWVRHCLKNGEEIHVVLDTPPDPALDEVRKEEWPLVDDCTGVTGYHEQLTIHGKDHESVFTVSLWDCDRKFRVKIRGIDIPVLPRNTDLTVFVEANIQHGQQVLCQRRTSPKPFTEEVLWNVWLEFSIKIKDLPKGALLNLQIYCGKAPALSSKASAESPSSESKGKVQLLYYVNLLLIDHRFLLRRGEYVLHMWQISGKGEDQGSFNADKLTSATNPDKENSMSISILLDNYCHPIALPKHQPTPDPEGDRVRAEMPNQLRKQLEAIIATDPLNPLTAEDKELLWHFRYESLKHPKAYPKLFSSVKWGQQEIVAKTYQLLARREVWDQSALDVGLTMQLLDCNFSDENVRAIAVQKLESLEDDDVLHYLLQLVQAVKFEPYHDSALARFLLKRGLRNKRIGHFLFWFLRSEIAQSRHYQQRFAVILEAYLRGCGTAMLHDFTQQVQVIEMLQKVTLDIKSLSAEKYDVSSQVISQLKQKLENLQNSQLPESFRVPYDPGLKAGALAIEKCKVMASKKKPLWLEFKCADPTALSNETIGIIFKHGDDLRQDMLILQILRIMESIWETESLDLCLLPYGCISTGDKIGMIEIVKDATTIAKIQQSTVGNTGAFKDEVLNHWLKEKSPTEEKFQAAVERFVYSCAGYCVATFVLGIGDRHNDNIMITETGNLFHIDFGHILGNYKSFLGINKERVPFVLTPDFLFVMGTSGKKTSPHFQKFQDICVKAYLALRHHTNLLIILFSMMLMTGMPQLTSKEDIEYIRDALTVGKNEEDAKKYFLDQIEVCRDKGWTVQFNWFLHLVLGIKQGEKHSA
Phosphatidylinositol 4,5-bisphosphate 3-kinase catalytic subunit beta isoform, sequence (P42338 whole entry, canonical isoform): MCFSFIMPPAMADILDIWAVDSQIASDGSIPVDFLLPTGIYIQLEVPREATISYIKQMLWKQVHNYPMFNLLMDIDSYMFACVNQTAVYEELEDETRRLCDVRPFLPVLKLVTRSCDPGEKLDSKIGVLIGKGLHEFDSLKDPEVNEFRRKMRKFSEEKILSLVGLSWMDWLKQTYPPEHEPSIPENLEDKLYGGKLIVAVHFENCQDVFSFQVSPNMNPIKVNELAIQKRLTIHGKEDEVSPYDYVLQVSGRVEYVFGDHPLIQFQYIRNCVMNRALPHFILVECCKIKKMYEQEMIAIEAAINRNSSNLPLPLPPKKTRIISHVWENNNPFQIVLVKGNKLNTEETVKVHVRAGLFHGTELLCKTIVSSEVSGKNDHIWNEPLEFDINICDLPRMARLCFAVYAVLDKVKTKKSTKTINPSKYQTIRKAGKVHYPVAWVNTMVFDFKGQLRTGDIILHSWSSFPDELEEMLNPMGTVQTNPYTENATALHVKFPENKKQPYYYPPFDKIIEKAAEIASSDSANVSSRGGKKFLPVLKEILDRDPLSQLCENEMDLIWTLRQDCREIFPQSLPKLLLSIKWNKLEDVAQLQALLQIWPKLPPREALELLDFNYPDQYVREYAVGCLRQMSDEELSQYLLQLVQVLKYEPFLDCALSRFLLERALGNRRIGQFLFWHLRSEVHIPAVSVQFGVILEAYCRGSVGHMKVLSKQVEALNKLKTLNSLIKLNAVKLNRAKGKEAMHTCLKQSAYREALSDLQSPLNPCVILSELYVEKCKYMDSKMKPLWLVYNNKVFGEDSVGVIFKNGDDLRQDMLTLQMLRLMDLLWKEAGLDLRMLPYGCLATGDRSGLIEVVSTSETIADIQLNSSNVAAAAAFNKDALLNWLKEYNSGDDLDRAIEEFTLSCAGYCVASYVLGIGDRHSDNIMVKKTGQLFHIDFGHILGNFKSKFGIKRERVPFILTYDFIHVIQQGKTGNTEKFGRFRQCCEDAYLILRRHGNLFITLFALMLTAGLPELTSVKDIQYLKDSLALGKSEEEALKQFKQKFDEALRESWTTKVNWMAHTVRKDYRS
Phosphatidylinositol 4-kinase beta, sequence (Q9UBF8 whole entry): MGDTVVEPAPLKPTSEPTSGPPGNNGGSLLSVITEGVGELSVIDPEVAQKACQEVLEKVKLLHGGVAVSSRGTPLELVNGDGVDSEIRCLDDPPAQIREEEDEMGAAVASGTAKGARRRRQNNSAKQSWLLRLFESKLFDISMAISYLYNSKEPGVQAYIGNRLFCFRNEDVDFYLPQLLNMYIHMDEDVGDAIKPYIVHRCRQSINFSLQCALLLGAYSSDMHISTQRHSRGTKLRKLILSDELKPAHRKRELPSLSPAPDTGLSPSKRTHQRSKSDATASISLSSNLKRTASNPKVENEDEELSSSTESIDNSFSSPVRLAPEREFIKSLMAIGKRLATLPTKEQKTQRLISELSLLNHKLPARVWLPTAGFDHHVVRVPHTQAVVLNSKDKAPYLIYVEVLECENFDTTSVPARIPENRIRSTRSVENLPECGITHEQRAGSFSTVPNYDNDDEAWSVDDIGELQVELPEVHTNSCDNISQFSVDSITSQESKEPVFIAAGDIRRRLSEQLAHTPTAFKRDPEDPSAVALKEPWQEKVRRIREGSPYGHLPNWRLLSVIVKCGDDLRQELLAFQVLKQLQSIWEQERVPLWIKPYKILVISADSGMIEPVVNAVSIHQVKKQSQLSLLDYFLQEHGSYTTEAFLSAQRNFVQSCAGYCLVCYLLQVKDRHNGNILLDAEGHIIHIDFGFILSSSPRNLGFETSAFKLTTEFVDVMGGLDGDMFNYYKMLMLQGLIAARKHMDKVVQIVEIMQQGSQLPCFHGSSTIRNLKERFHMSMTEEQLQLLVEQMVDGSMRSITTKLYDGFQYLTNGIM

IC50 [1] [nM] | Ki [2] [nM] | IC50 [3] [nM] | IC50 [4] [nM] | Ki [5] [nM] | IC50 [6] [nM] | IC50 [7] [nM] | hepatocyte CLint at 5 µM [8] [µL/min/1e6 cells] | half-life at 5 µM [9] [min] | hepatocyte CLint at 5 µM [10] [µL/min/1e6 cells] | half-life at 5 µM [11] [min] | half-life at 5 µM [12] [min] | half-life at 5 µM [13] [min] | hepatocyte CLint at 5 µM [14] [µL/min/1e6 cells] | hepatocyte CLint at 5 µM [15] [µL/min/1e6 cells] | SMILES | other results
199 | 16 | 94 | 354 | 125 | 150 | 195 | – | – | – | – | – | – | – | – | Nc1cc(C(F)F)c(-c2nc(C3=CCOCC3)nc(N3C4CCC3COC4)n2)cn1 | –
– | – | – | – | – | – | – | 45 | 18 | 50 | 17 | 47 | 39 | 22 | 18 | CCOc1ccc2ccc(=O)oc2c1 | –
171 | 22 | 85 | 118 | 1140 | 311 | 369 | 0.42 | > 180 | 2.11 | > 180 | > 180 | > 180 | 3.56 | 2.99 | Nc1cc(C(F)F)c(-c2nc(C3CCOCC3)nc(N3C4CCC3COC4)n2)cn1 | remaining at 3 h, 5 µM [16]: 74.5%; AUC(0-t) at 8 h [17]: 3760 ng·h/mL; Kd [18]: 6100 nM; remaining at 3 h, 5 µM [19]: 62.4%; Activity [20]: Non-Toxic; remaining at 1 h, 1 µM [21]: 84.2%; Kd [22]: 420 nM; Activity [23]: Non-Toxic; remaining at 3 h, 5 µM [24]: 92.9%; remaining at 1 h, 1 µM [25]: 53.3%; Kd [26]: 6450 nM; remaining at 3 h, 5 µM [27]: 59.9%; Kd [28]: 5600 nM; Kd [29]: 5 nM; AUC [30]: 2659 ng·h/g; Kd [31]: > 30000 nM; Kd [32]: 15500 nM
